Measurements taken from ChEMBL document CHEMBL1124712, “Pre- and postsynaptic dopaminergic activities of indolizidine and quinolizidine derivatives of 3-(3-hydroxyphenyl)-N-(n-propyl)piperidine (3-PPP). Further developments of a dopamine receptor model” (J Med Chem, 1990).
One block for each compound: values may come before it. Active and inactive are the calls of the source. No cut-off for these calls is given here.

How the values were obtained:
Rattus norvegicus [1] = assay: Locomotor activity in normal rat at 100 umol/kg expressed as percent of control; assay type: functional
Procedure, shortened: (§1)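 Untreated rats were given the test drug sc. Locomotor activity was recorded with motility meters and expressed as percent of controls, with significance by Student's t test (p < 0.05).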

D(2) dopamine receptor [2] = biological target: T1, D(2) dopamine receptor (Rattus norvegicus, UniProt P61169); assay: In vitro inhibition of [3H]spiperone binding to Dopamine receptor D2 in rat striatal membranes; assay type: cell membranes, Membrane
T1 sequence (P61169 whole entry): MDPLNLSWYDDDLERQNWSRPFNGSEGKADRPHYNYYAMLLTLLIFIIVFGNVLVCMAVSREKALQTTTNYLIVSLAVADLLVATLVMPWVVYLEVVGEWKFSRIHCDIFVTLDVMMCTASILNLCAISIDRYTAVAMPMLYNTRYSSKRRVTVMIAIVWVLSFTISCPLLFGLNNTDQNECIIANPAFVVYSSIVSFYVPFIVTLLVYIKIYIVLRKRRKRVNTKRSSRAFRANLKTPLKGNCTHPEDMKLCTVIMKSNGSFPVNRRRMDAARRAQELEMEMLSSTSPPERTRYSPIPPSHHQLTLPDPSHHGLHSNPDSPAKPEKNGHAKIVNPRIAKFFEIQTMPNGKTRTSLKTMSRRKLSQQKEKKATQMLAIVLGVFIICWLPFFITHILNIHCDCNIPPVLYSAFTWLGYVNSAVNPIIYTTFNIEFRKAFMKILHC

Rattus norvegicus [3] = assay: DOPA accumulation in normal rat striatal region at 100 umol/kg expressed as percent of control; assay type: functional
D(2) dopamine receptor [4] = biological target: T1, D(2) dopamine receptor; assay: In vitro inhibition of [3H]N-0437 binding to Dopamine receptor D2 in rat striatal membranes; assay type: cell membranes, Membrane
Rattus norvegicus [5] = assay: DOPA accumulation in normal rat limbic region at 100 umol/kg expressed as percent of control; assay type: functional, Limbic system
Rattus norvegicus [6] = assay: Locomotor activity in reserpine-pretreated ratat the dose of 50 umol/kg; Accumulation counts/30 min; assay type: functional
Rattus norvegicus [7] = assay: DOPA accumulation in normal rat cortex at 100 umol/kg expressed as percent of control; assay type: functional
Rattus norvegicus [8] = assay: DOPA accumulation in reserpine-pretreated rat cortex after subcutaneous administration; Inactive; assay type: functional, organism-based
Rattus norvegicus [9] = assay: DOPA accumulation in normal rat limbic region at 213 umol/kg expressed as percent of control; assay type: functional, Limbic system
Rattus norvegicus [10] = assay: Locomotor activity in normal rat at 0.8 umol/kg expressed as percent of control; assay type: functional
Rattus norvegicus [11] = assay: DOPA accumulation in normal rat cortex at 213 umol/kg expressed as percent of control; Inactive; assay type: functional, organism-based
Rattus norvegicus [12] = assay: DOPA accumulation in normal rat striatal region at 27 umol/kg expressed as percent of control; assay type: functional
Rattus norvegicus [13] = assay: DOPA accumulation in normal rat cortex at 27 umol/kg expressed as percent of control; Inactive; assay type: functional, organism-based
Rattus norvegicus [14] = assay: Locomotor activity in reserpine-pretreated ratat the dose of 213 umol/kg; Accumulation counts/30 min; assay type: functional
Rattus norvegicus [15] = assay: DOPA accumulation in reserpine-pretreated rat limbic region after subcutaneous administration; assay type: functional; conditions: Limbic system, sc
Rattus norvegicus [16] = assay: DOPA accumulation in reserpine-pretreated rat striatal region after subcutaneous administration; assay type: functional; conditions: sc
Rattus norvegicus [17] = assay: Locomotor activity in normal rat at 213 umol/kg expressed as percent of control; assay type: functional
Rattus norvegicus [18] = assay: DOPA accumulation in normal rat limbic region at 50 umol/kg expressed as percent of control; assay type: functional, Limbic system
Rattus norvegicus [19] = assay: Locomotor activity in normal rat at 3.1 umol/kg expressed as percent of control; assay type: functional; procedure, shortened: as §1
Rattus norvegicus [20] = assay: DOPA accumulation in normal rat cortex at 50 umol/kg expressed as percent of control; Inactive; assay type: functional, organism-based
Rattus norvegicus [21] = assay: Locomotor activity in reserpine-pretreated rat at the dose of 50 umol/kg; Accumulation counts/30 min; assay type: functional
Rattus norvegicus [22] = assay: Locomotor activity in normal rat at 50 umol/kg expressed as percent of control; assay type: functional; procedure, shortened: as §1
Rattus norvegicus [23] = assay: DOPA accumulation in normal rat striatal region at 50 umol/kg expressed as percent of control; assay type: functional
Rattus norvegicus [24] = assay: DOPA accumulation in normal rat cortex at of 50 umol/kg expressed as percent of control; assay type: functional
Rattus norvegicus [25] = assay: DOPA accumulation in normal rat striatal region at of 50 umol/kg expressed as percent of control; assay type: functional
Rattus norvegicus [26] = assay: DOPA accumulation in reserpine-pretreated rat limbic region after subcutaneous administration of 50 umol/kg; Range is 1.1-6.5; assay type: functional; conditions: Limbic system, sc
Rattus norvegicus [27] = assay: DOPA accumulation in reserpine-pretreated rat striatal region after subcutaneous administration of 50 umol/kg; Range is 1.7-4; assay type: functional; conditions: sc
Rattus norvegicus [28] = assay: Locomotor activity in normal rat at 12.5 umol/kg expressed as percent of control; assay type: functional; procedure, shortened: as §1
Rattus norvegicus [29] = assay: Locomotor activity in normal rat at 1.6 umol/kg expressed as percent of control; assay type: functional
Rattus norvegicus [30] = assay: Locomotor activity in reserpine-pretreated ratat the dose of 13 umol/kg; Accumulation counts/30 min; assay type: functional
Rattus norvegicus [31] = assay: DOPA accumulation in normal rat striatal region at 0.8 umol/kg expressed as percent of control; assay type: functional
Rattus norvegicus [32] = assay: DOPA accumulation in normal rat limbic region at 0.8 umol/kg expressed as percent of control; assay type: functional, Limbic system
Rattus norvegicus [33] = assay: DOPA accumulation in normal rat limbic region at 27 umol/kg expressed as percent of control; assay type: functional, Limbic system
Rattus norvegicus [34] = assay: DOPA accumulation in normal rat cortex at 0.8 umol/kg expressed as percent of control; Inactive; assay type: functional, organism-based
Rattus norvegicus [35] = assay: DOPA accumulation in normal rat limbic region at 50 umol/kg expressed as percent of control; Inactive; assay type: functional, organism-based; conditions: Limbic system
Rattus norvegicus [36] = assay: DOPA accumulation in reserpine-pretreated rat limbic region after subcutaneous administration of 50 umol/kg; Range is 0.44-3.5; assay type: functional; conditions: Limbic system, sc
Rattus norvegicus [37] = assay: DOPA accumulation in normal rat cortex at 50 umol/kg expressed as percent of control; assay type: functional
Rattus norvegicus [38] = assay: DOPA accumulation in reserpine-pretreated rat cortex after subcutaneous administration of 50 umol/kg; Inactive; assay type: functional, organism-based
Rattus norvegicus [39] = assay: DOPA accumulation in normal rat striatal region at 50 umol/kg expressed as percent of control; Inactive; assay type: functional, organism-based
Rattus norvegicus [40] = assay: Locomotor activity in reserpine-pretreated rat at the dose of 100 umol/kg; Accumulation counts/30 min; assay type: functional
Rattus norvegicus [41] = assay: DOPA accumulation in normal rat striatal region at 12.5 umol/kg expressed as percent of control; assay type: functional
Rattus norvegicus [42] = assay: Locomotor activity in normal rat at 25 umol/kg expressed as percent of control; assay type: functional; procedure, shortened: as §1
Rattus norvegicus [43] = assay: DOPA accumulation in reserpine-pretreated rat striatal region after subcutaneous administration of 50 umol/kg; Inactive; assay type: functional, organism-based
Rattus norvegicus [44] = assay: DOPA accumulation in reserpine-pretreated rat limbic region after subcutaneous administration of 50 umol/kg; Inactive; assay type: functional, organism-based; conditions: Limbic system
Rattus norvegicus [45] = assay: DOPA accumulation in normal rat cortex at 12.5 umol/kg expressed as percent of control; Inactive; assay type: functional, organism-based
Rattus norvegicus [46] = assay: DOPA accumulation in normal rat limbic region at 12.5 umol/kg expressed as percent of control; assay type: functional, Limbic system

SMILES: Oc1cccc(C2CCCN3CCCCC23)c1 (configuration not stated)
Control (Rattus norvegicus [1]): 142%
IC50 (D(2) dopamine receptor [2]): 13 µM
Control (Rattus norvegicus [3]): 54%
IC50 (D(2) dopamine receptor [4]): 580 nM
Control (Rattus norvegicus [5]): 61%
Locomotor activity (Rattus norvegicus [6]): 14
Control (Rattus norvegicus [7]): 48%

SMILES: CCCN1CCC[C@@H](c2cccc(O)c2)C1 [PRECLAMOL]
ED50 (Rattus norvegicus [8]): inactive
Control (Rattus norvegicus [9]): 95%
Control (Rattus norvegicus [10]): 74%
Control (Rattus norvegicus [11]): inactive
Control (Rattus norvegicus [12]): 147%
Control (Rattus norvegicus [13]): inactive
Locomotor activity (Rattus norvegicus [14]): 12
ED50 (Rattus norvegicus [15]): 0.8 µmol/kg
ED50 (Rattus norvegicus [16]): 1.7 µmol/kg
Control (Rattus norvegicus [17]): 40%

SMILES: Oc1cccc([C@@H]2CCCN3CCCC23)c1 (some centres not stated)
Control (Rattus norvegicus [18]): 153%
Control (Rattus norvegicus [19]): 135%
Control (Rattus norvegicus [20]): inactive
IC50 (D(2) dopamine receptor [2]): 6.5 µM
Locomotor activity (Rattus norvegicus [21]): 21
IC50 (D(2) dopamine receptor [4]): 170 nM
Control (Rattus norvegicus [22]): 72%
Control (Rattus norvegicus [23]): 245%

SMILES: Oc1cccc([C@H]2CCCN3CCCC23)c1 (some centres not stated)
Control (Rattus norvegicus [18]): 46%
IC50 (D(2) dopamine receptor [2]): 4.9 µM
Control (Rattus norvegicus [24]): 37%
Locomotor activity (Rattus norvegicus [21]): 25
IC50 (D(2) dopamine receptor [4]): 45 nM
Control (Rattus norvegicus [25]): 46%
Control (Rattus norvegicus [22]): 83%
ED50 (Rattus norvegicus [26]): 1.1 µmol/kg
ED50 (Rattus norvegicus [27]): 1.7 µmol/kg
Control (Rattus norvegicus [28]): 42%

SMILES: CCCN1CCC[C@H](c2cccc(O)c2)C1
ED50 (Rattus norvegicus [8]): inactive
Control (Rattus norvegicus [29]): 75%
Locomotor activity (Rattus norvegicus [30]): 78
Control (Rattus norvegicus [31]): 81%
Control (Rattus norvegicus [32]): 86%
Control (Rattus norvegicus [12]): 45%
Control (Rattus norvegicus [33]): 40%
Control (Rattus norvegicus [13]): inactive
ED50 (Rattus norvegicus [15]): 1 µmol/kg
Control (Rattus norvegicus [34]): inactive
ED50 (Rattus norvegicus [16]): 1.3 µmol/kg
Control (Rattus norvegicus [17]): 230%

IC50 (D(2) dopamine receptor [2]): 0.0088 µM
IC50 (D(2) dopamine receptor [4]): 0.62 nM
SMILES: CCCN(CCc1ccsc1)C1CCc2c(O)cccc2C1 (configuration not stated)

SMILES: Oc1cccc(C2CCCN3CCCC23)c1 (racemic)
Control (Rattus norvegicus [35]): inactive
IC50 (D(2) dopamine receptor [2]): 3.8 µM
ED50 (Rattus norvegicus [36]): 0.44 µmol/kg
Locomotor activity (Rattus norvegicus [21]): 13
IC50 (D(2) dopamine receptor [4]): 75 nM
Control (Rattus norvegicus [22]): 48%
Control (Rattus norvegicus [37]): 57%
ED50 (Rattus norvegicus [38]): inactive
Control (Rattus norvegicus [39]): inactive

SMILES: O=C(O)C(=O)O.Oc1cccc(C2CCC3CCCCN3C2)c1 (configuration not stated)
Control (Rattus norvegicus [1]): 220%
IC50 (D(2) dopamine receptor [2]): 40 µM
Control (Rattus norvegicus [3]): 56%
IC50 (D(2) dopamine receptor [4]): 7900 nM
Locomotor activity (Rattus norvegicus [40]): 262
Control (Rattus norvegicus [5]): 69%
Control (Rattus norvegicus [7]): 62%

SMILES: Oc1cccc(C2=CCCN3CCCCC23)c1 (configuration not stated)
Control (Rattus norvegicus [41]): 200%
Control (Rattus norvegicus [19]): 82%
IC50 (D(2) dopamine receptor [2]): 5.3 µM
Control (Rattus norvegicus [42]): 51%
ED50 (Rattus norvegicus [43]): inactive
IC50 (D(2) dopamine receptor [4]): 320 nM
ED50 (Rattus norvegicus [44]): inactive
ED50 (Rattus norvegicus [38]): inactive
Control (Rattus norvegicus [45]): inactive
Control (Rattus norvegicus [46]): 165%
Locomotor activity (Rattus norvegicus [6]): 8
Control (Rattus norvegicus [28]): 45%
